From PubChem BioAssay
Yeast superoxide: lowers age-related superoxide in aged yeast cells; AID 2690; 330,000 compounds, 0.18% hits; superoxide response (% of plate mean), % at 10 µM; S. cerevisiae aged cells, superoxide DHE fluorescence; active compounds read low;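 active means superoxide response under a set limit, about three screen SD below normal, cut at about 65% in these data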;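 further: yeast aged for seven days with compound at 30 °C before DHE staining; 100% = average MFI of all compound-treated wells on the plate with controls excluded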
IDE inh: inhibitors of human insulin-degrading enzyme in cells. HEK cells, FAbetaB cleavage, fluorescence polarization. inhibition, % at 5.59 µM. 320,000 compounds, 0.41% hits. AID 434962;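 active means percent inhibition above the average of all tested compounds plus 3 SD, set per screening campaign, cut at about 16% in these data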;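 further: IDE supplied by intact live HEK cells; FP after avidin binding of uncleaved biotin substrate so inhibition keeps polarization high; 0% = DMSO wells and 100% = 60 µM reference IDE inhibitor Ii1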
Efflux pump mplx: inhibitors of Candida antifungal efflux pumps expressed in yeast | S. cerevisiae Candida pump triplex, Nile Red efflux | inhibition, % at 10 µM | 330,000 compounds, 0.44% hits | AID 485275;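 active means plate passing quality check with inhibition over a set limit, or well fluorescence over plate mean plus 4 SD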;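 further: Nile Red retained in pooled yeast measured as flow cytometry median fluorescence; 0% = buffer negative control and 100% = Enniatin B positive control; higher means more Nile Red kept so more efflux inhibition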
IDE act: IDE (human) activation, cell-based; P14735; HEK cells, FAbeta-B cleavage, fluorescence polarization; 0% vehicle, 100% cell-free pure enzyme wells; activation, % at 5.96 µM; 340,000 compounds, 0.073% hits;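 active means activation above the mean of all tested compounds plus 3 SD, set per screening campaign, cut at about 17% in these data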
HDAC3 inhib: human HDAC3 inhibition; O15379; recombinant HDAC3, fluorogenic peptide/trypsin coupled, fluorescence; inhibition, % at 8.3 µM; 320,000 compounds, 0.15% hits; AID 2718; in the data active means inhibition above about 26%, passing the limit was not always enough
Tb MetRS inh: Trypanosoma brucei MetRS inhibition; inhibition, % at 11.9 µM; 360,000 compounds, 0.4% hits; purified T. brucei MetRS, ATP depletion, Kinase-Glo luminescence; AID 624268;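 active means inhibition above a per-plate cutoff of the control wells' mean inhibition plus 3 SD, cut at about 5.5% in these data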;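 further: 0% = DMSO wells median and 100% = median of wells with control inhibitor compound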
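Dosing: 11.9 µM compound single dose, 0.9% DMSO; Assay system: purified T. brucei MetRS enzyme; Measured by: Kinase-Glo luciferase luminescence reporting remaining unconsumed ATP; Schedule: 15 min plus 2 h at 25 °C.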
Tb MetRS conf: Trypanosoma brucei MetRS inhibition confirmed; shares compounds with Tb MetRS inh; inhibition, % at 11.9 µM; AID 624412; T. brucei MetRS enzyme, luminescence (ATP depletion); 1,400 compounds, 93% hits; in the data active means inhibition above about 7%
Jurkat tox: kills Jurkat cells in T. brucei MetRS counterscreen. shares compounds with Tb MetRS inh. Jurkat cells viability, ATP luminescence. inhibition, % at 8.3 µM. 1,400 compounds, 12% hits. AID 624413; in the data active means inhibition above about 15%;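 further: 0% = vehicle and 100% = reference inhibitor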
Tb MetRS inh FP: T. brucei MetRS inhibition, orthogonal assay | shares compounds with Tb MetRS inh | purified T. brucei MetRS, fluorescence polarization | inhibition, % at 11.9 µM | 1,400 compounds, 44% hits | AID 651607; in the data active means inhibition above about 17%;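 further: 0% = vehicle wells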
Starred values were filed as active, the others as inactive; . = no result given. Most compounds without a hit are left out; they make up all but 1.4% or so of the library.

SMILES	Yeast superoxide	IDE inh	Efflux pump mplx	IDE act	HDAC3 inhib	Tb MetRS inh	Tb MetRS conf	Jurkat tox	Tb MetRS inh FP
COc1ccccc1CNC(=O)CN1C(=O)NC2(CCCc3sccc32)C1=O (stereo unspecified)	106	-2	0	0	11	-1	.	.	.
CCCc1ccc(-c2c(C)sc(N)c2C#N)cc1	111	-2	0	-2	9	27*	17*	11	8
Cn1c(CC(=O)Nc2ccccc2F)nnc1SCC(=O)NC1CCCCC1	99	0	-1	2	-1	79*	0	4	0
COc1ccc(/C=C/c2cccc[n+]2C)c(O)c1	116	2	0	-3	8	1	.	.	.
O=C(NNC(=O)c1ccc(-n2cncn2)c([N+](=O)[O-])c1)c1ccc(Cl)cc1	140	-2	0	-2	2	60*	82*	1	65*
CCOC(=O)N1CCN(c2ccc(C(=O)CC)cc2F)CC1	111	5	0	4	0	-1	.	.	.
COc1ccc2c(c1)OC[C@H]1[C@H]2N2C(=O)[C@H](C)NC(=O)[C@@]2(C)[C@H]1c1ccccc1	99	0	0	1	2	0	.	.	.
O=C(N/C(=C\c1cccnc1)c1nc2ccccc2[nH]1)c1cccc(Br)c1	100	-8	0	3	5	66*	80*	-3	57*
Cn1nnc(NCc2cc(Br)ccc2OCc2cccs2)n1	124	-5	0	5	-5	20*	28*	3	13
Cc1cc(Cl)ccc1OCC(=O)NCC(=O)N/N=C/c1ccco1	95	4	0	-2	-1	6.8*	71*	7	20*
O=C(COc1ccc2ccccc2c1)Nc1nc2ccccc2[nH]1	108	-5	0	0	-5	9.1*	12*	2	5
Brc1cccc(CNc2nc3ccccc3n2CCN2CCOCC2)c1	112	-2	0	1	-1	7.5*	20*	8	5
CSCC[C@H](NC(=O)COc1ccc(Cl)cc1Cl)c1nc2ccccc2[nH]1	98	0	0	-1	7	12*	24*	5	11
O=C(c1ccc(Br)cc1)N1CCN(S(=O)(=O)c2ccccc2)CC1	150	0	0	3	-1	-1	.	.	.
O=C(Cn1c(NCCO)nc2ccccc21)Nc1cccc(S(=O)(=O)N2CCCC2)c1	92	3	0	4	5	11*	48*	4	16
Cc1[nH]c2ccccc2c1C(=O)C(=O)N1CC(C)OC(C)C1 (stereo unspecified)	109	-2	0	-3	0	1	.	.	.
CSC[C@H]1CN(Cc2ccccc2)C(=O)[C@@H]1CC(=O)Nc1ccccc1	.	.	.	.	.	0	.	.	.
O=C(NCc1nc2ccccc2[nH]1)C1=C[C@@H](C2CC2)C[C@@H](OCc2ccc(CO)cc2)O1	101	5	0	0	0	81*	99*	-4	87*
CCc1ccccc1OCC(=O)Nc1ccc(S(N)(=O)=O)cc1	107	-3	0	3	3	0	.	.	.
COC1=CC(=O)OC(c2cccc([N+](=O)[O-])c2)C1 (stereo unspecified)	.	.	.	.	.	0	.	.	.
COc1ccc(CCNC(=O)CCc2nc3ccccc3[nH]2)cc1OC	95	4	0	-4	-3	8.3*	11*	2	6
C=CC[C@H](CC(=O)N(CCO)Cc1ccccc1)C(=O)N[C@H](COC(=O)[C@H](CC=C)CC(=O)OC(C)(C)C)Cc1c[nH]c2ccccc12	114	-3	1	7	.	0	.	.	.
O=C(NCCCCc1ccccc1)Nc1cccc(F)c1	102	1	0	0	1	11*	44*	-2	35*
